What was measured:
Assay type in all cases: functional
HL-60(TB) = experiment: Growth inhibition of human HL-60(TB) cells after 48 hrs by sulforhodamine B assay; settings: HL-60, 48 h
Method in brief: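 NCI 60-cell-line panel. Cells were grown in RPMI1640 with 5% fetal calf serum and 2 mM L-glutamine, seeded at a density suited to each line, and preincubated 24 h. Compounds were tested at a minimum of five concentrations at 10-fold dilutions over a 5-log range, with 48 h continuous exposure. Growth was read by sulforhodamine B protein staining, and GI50 was taken from dose-response curves.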

MOLT-4 = experiment: Growth inhibition of human MOLT4 cells after 48 hrs by sulforhodamine B assay; settings: MOLT-4, 48 h
Method in brief: (§1)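 NCI 60-cell-line panel. Cells are grown in RPMI1640 with 5% fetal calf serum and 2 mM L-glutamine, seeded at a density set by growth characteristics, and preincubated 24 h. Compound is tested at a minimum of five concentrations at 10-fold dilution, with 48 h continuous exposure. Viability is read by sulforhodamine B protein assay. GI50, TGI and LC50 come from dose-response curves.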

SR = experiment: Growth inhibition of human SR cells after 48 hrs by sulforhodamine B assay
Method in brief: (§2)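 NCI 60-cell-line panel (nine cancer types), with cells grown in RPMI1640 plus 5% fetal calf serum and 2 mM L-glutamine. Cells are seeded at a density that depends on the line and preincubated 24 h. Compounds are then applied at a minimum of five 10-fold dilutions over a 5-log range with 48 h continuous exposure. Viability is read by SRB protein assay, and GI50 is derived from dose-response curves in units of 10^-5 M.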

A549 = experiment: Growth inhibition of human A549 cells after 48 hrs by sulforhodamine B assay; settings: A549, 48 h; method in brief: as §1
EKVX = experiment: Growth inhibition of human EKVX cells after 48 hrs by sulforhodamine B assay; method in brief: as §1
HOP-92 = experiment: Growth inhibition of human HOP92 cells after 48 hrs by sulforhodamine B assay; settings: HOP-92, 48 h; method in brief: as §1
NCI-H322M = experiment: Growth inhibition of human NCI-H322M cells after 48 hrs by sulforhodamine B assay; method in brief: as §1
NCI-H460 = experiment: Growth inhibition of human NCI-H460 cells after 48 hrs by sulforhodamine B assay; settings: NCI-H460, 48 h; method in brief: as §1
NCI-H522 = experiment: Growth inhibition of human NCI-H522 cells after 48 hrs by sulforhodamine B assay; settings: NCI-H522, 48 h; method in brief: as §1
HCC 2998 = experiment: Growth inhibition of human HCC2998 cells after 48 hrs by sulforhodamine B assay; settings: HCC 2998, 48 h; method in brief: as §1
HCT-15 = experiment: Growth inhibition of human HCT15 cells after 48 hrs by sulforhodamine B assay; settings: HCT-15, 48 h; method in brief: as §1
SW-620 = experiment: Growth inhibition of human SW620 cells after 48 hrs by sulforhodamine B assay; settings: SW-620, 48 h; method in brief: as §2
SF-295 = experiment: Growth inhibition of human SF295 cells after 48 hrs by sulforhodamine B assay; settings: SF-295, 48 h; method in brief: as §1
SNB-19 = experiment: Growth inhibition of human SNB19 cells after 48 hrs by sulforhodamine B assay; settings: SNB-19, 48 h; method in brief: as §2
SNB-75 = experiment: Growth inhibition of human SNB75 cells after 48 hrs by sulforhodamine B assay; settings: SNB-75, 48 h; method in brief: as §2
U-251 = experiment: Growth inhibition of human U251 cells after 48 hrs by sulforhodamine B assay; settings: U-251, 48 h; method in brief: as §2
LOX IMVI = experiment: Growth inhibition of human LOXIMVI cells after 48 hrs by sulforhodamine B assay; method in brief: as §1
SK-MEL-28 = experiment: Growth inhibition of human SK-MEL-28 cells after 48 hrs by sulforhodamine B assay; settings: SK-MEL-28, 48 h; method in brief: as §1
OVCAR-3 = experiment: Growth inhibition of human OVCAR-3 cells after 48 hrs by sulforhodamine B assay; settings: OVCAR-3, 48 h; method in brief: as §1
OVCAR-4 = experiment: Growth inhibition of human OVCAR4 cells after 48 hrs by sulforhodamine B assay; settings: OVCAR-4, 48 h; method in brief: as §1
SK-OV-3 = experiment: Growth inhibition of human SKOV3 cells after 48 hrs by sulforhodamine B assay; settings: SK-OV-3, 48 h; method in brief: as §1
786-0 = experiment: Growth inhibition of human 786-0 cells after 48 hrs by sulforhodamine B assay; settings: 786-0, 48 h; method in brief: as §1
ACHN = experiment: Growth inhibition of human ACHN cells after 48 hrs by sulforhodamine B assay; method in brief: as §1
RXF 393 = experiment: Growth inhibition of human RXF393 cells after 48 hrs by sulforhodamine B assay; settings: RXF 393, 48 h; method in brief: as §1
TK-10 = experiment: Growth inhibition of human TK10 cells after 48 hrs by sulforhodamine B assay; settings: TK-10, 48 h; method in brief: as §2
UO-31 = experiment: Growth inhibition of human UO31 cells after 48 hrs by sulforhodamine B assay; settings: UO-31, 48 h; method in brief: as §2
PC-3 = experiment: Growth inhibition of human PC3 cells after 48 hrs by sulforhodamine B assay; settings: PC-3, 48 h; method in brief: as §1
DU-145 = experiment: Growth inhibition of human DU145 cells after 48 hrs by sulforhodamine B assay; settings: DU-145, 48 h; method in brief: as §1
[1] = Growth inhibition of human Hs 578T cells after 48 hrs by sulforhodamine B assay; method in brief: as §1
BT-549 = experiment: Growth inhibition of human BT549 cells after 48 hrs by sulforhodamine B assay; settings: BT-549, 48 h; method in brief: as §1
T47D = experiment: Growth inhibition of human T47D cells after 48 hrs by sulforhodamine B assay; method in brief: as §2
[2] = read-out: LC50 (the source's name)

Q: With `COc1ccc(/C=N/c2nc3[nH]nc(C)n3c(=O)c2S(=O)(=O)NN2C(=O)C(CN3CCN(C)CC3)SC2c2cccs2)cc1` (stereo not drawn) as the molecule, how does the GI50 (HL-60(TB)) read?
A: The GI50 was 3.41 µM.

Q: And the LC50 (HL-60(TB))?
A: The LC50 was 31.3 µM.

Q: What about the TGI (HL-60(TB)) of the same molecule?
A: Its TGI is 7.04 µM.

Q: What about the GI50 (MOLT-4) of the same molecule?
A: The GI50 was 2.88 µM.

Q: What about the TGI (MOLT-4) of the same molecule?
A: Its TGI is 18.3 µM.

Q: What about the CC50 (MOLT-4; [2]) of the same molecule?
A: Its CC50 is > 100 µM.

Q: What about the GI50 (SR) of the same molecule?
A: Its GI50 is 0.79 µM.

Q: And the LC50 (concentration killing 50% of cells) (SR)?
A: The LC50 (concentration killing 50% of cells) was 13.1 µM.

Q: And the TGI (SR)?
A: Its TGI is 3.03 µM.

Q: What about the GI50 (A549) of the same molecule?
A: Its GI50 is 3.65 µM.

Q: What about the TGI (A549) of the same molecule?
A: Its TGI is > 100 µM.

Q: What about the GI50 (EKVX) of the same molecule?
A: Its GI50 is 39.7 µM.

Q: What about the TGI (EKVX) of the same molecule?
A: The TGI was > 100 µM.

Q: And the GI50 (HOP-92)?
A: The GI50 was 9.41 µM.

Q: And the LC50 (HOP-92)?
A: Its LC50 is > 100 µM.

Q: And the TGI (HOP-92)?
A: Its TGI is > 100 µM.

Q: And the GI50 (NCI-H322M)?
A: The GI50 was 8.18 µM.

Q: What about the TGI (NCI-H322M) of the same molecule?
A: Its TGI is > 100 µM.

Q: And the GI50 (NCI-H460)?
A: The GI50 was 8.2 µM.

Q: What about the TGI (NCI-H460) of the same molecule?
A: Its TGI is > 100 µM.

Q: What about the GI50 (NCI-H522) of the same molecule?
A: The GI50 was 2.63 µM.

Q: And the TGI (NCI-H522)?
A: Its TGI is 13.3 µM.

Q: And the GI50 (HCC 2998)?
A: Its GI50 is 1.34 µM.

Q: And the LC50 (HCC 2998)?
A: The LC50 was > 100 µM.

Q: And the TGI (HCC 2998)?
A: The TGI was 16.8 µM.

Q: What about the GI50 (HCT-15) of the same molecule?
A: The GI50 was 0.65 µM.

Q: And the TGI (HCT-15)?
A: The TGI was > 100 µM.

Q: What about the GI50 (SW-620) of the same molecule?
A: Its GI50 is 1.38 µM.

Q: What about the GI50 (SF-295) of the same molecule?
A: Its GI50 is 1.02 µM.

Q: What about the LC50 (concentration killing 50% of cells) (SF-295) of the same molecule?
A: The LC50 (concentration killing 50% of cells) was > 100 µM.

Q: And the TGI (SF-295)?
A: Its TGI is > 100 µM.

Q: What about the GI50 (SNB-19) of the same molecule?
A: Its GI50 is 7.14 µM.

Q: And the TGI (SNB-19)?
A: Its TGI is > 100 µM.

Q: And the GI50 (SNB-75)?
A: The GI50 was 2.01 µM.

Q: What about the TGI (SNB-75) of the same molecule?
A: The TGI was > 100 µM.

Q: What about the GI50 (U-251) of the same molecule?
A: Its GI50 is 2.51 µM.

Q: And the LC50 (U-251)?
A: Its LC50 is > 100 µM.

Q: What about the TGI (U-251) of the same molecule?
A: Its TGI is > 100 µM.

Q: What about the GI50 (LOX IMVI) of the same molecule?
A: The GI50 was 2.16 µM.

Q: And the TGI (LOX IMVI)?
A: The TGI was > 100 µM.

Q: And the GI50 (SK-MEL-28)?
A: The GI50 was 16.4 µM.

Q: And the TGI (SK-MEL-28)?
A: The TGI was > 100 µM.

Q: And the GI50 (OVCAR-3)?
A: The GI50 was 0.88 µM.

Q: And the LC50 (concentration killing 50% of cells) (OVCAR-3)?
A: The LC50 (concentration killing 50% of cells) was > 100 µM.

Q: What about the TGI (OVCAR-3) of the same molecule?
A: The TGI was > 100 µM.

Q: What about the GI50 (OVCAR-4) of the same molecule?
A: The GI50 was > 100 µM.

Q: And the LC50 (OVCAR-4)?
A: Its LC50 is > 100 µM.

Q: And the TGI (OVCAR-4)?
A: The TGI was > 100 µM.

Q: And the GI50 (SK-OV-3)?
A: The GI50 was 5.12 µM.

Q: And the TGI (SK-OV-3)?
A: Its TGI is > 100 µM.

Q: What about the GI50 (786-0) of the same molecule?
A: The GI50 was 3.93 µM.

Q: What about the TGI (786-0) of the same molecule?
A: Its TGI is > 100 µM.

Q: What about the CC50 (786-0; [2]) of the same molecule?
A: Its CC50 is > 100 µM.

Q: What about the GI50 (ACHN) of the same molecule?
A: The GI50 was 3.18 µM.

Q: What about the TGI (ACHN) of the same molecule?
A: The TGI was > 100 µM.

Q: What about the CC50 (ACHN; [2]) of the same molecule?
A: The CC50 was > 100 µM.

Q: And the GI50 (RXF 393)?
A: The GI50 was 2.34 µM.

Q: What about the TGI (RXF 393) of the same molecule?
A: The TGI was > 100 µM.

Q: What about the CC50 (RXF 393; [2]) of the same molecule?
A: Its CC50 is > 100 µM.

Q: And the GI50 (TK-10)?
A: The GI50 was 5.9 µM.

Q: And the LC50 (TK-10)?
A: Its LC50 is > 100 µM.

Q: And the TGI (TK-10)?
A: Its TGI is > 100 µM.

Q: And the GI50 (UO-31)?
A: Its GI50 is 5.36 µM.

Q: What about the LC50 (UO-31) of the same molecule?
A: The LC50 was > 100 µM.

Q: What about the TGI (UO-31) of the same molecule?
A: Its TGI is > 100 µM.

Q: What about the GI50 (PC-3) of the same molecule?
A: Its GI50 is 2.89 µM.

Q: And the LC50 (concentration killing 50% of cells) (PC-3)?
A: The LC50 (concentration killing 50% of cells) was > 100 µM.

Q: And the TGI (PC-3)?
A: The TGI was 40 µM.

Q: What about the GI50 (DU-145) of the same molecule?
A: Its GI50 is 5.22 µM.

Q: And the LC50 (concentration giving 50% net cell kill) (DU-145)?
A: The LC50 (concentration giving 50% net cell kill) was > 100 µM.

Q: And the TGI (DU-145)?
A: Its TGI is > 100 µM.

Q: What about the GI50 [1] of the same molecule?
A: Its GI50 is 3.05 µM.

Q: What about the LC50 (concentration killing 50% of cells) [1] of the same molecule?
A: Its LC50 (concentration killing 50% of cells) is > 100 µM.

Q: What about the TGI [1] of the same molecule?
A: The TGI was > 100 µM.

Q: What about the GI50 (BT-549) of the same molecule?
A: Its GI50 is 11.3 µM.

Q: And the TGI (BT-549)?
A: The TGI was > 100 µM.

Q: What about the GI50 (T47D) of the same molecule?
A: Its GI50 is > 100 µM.

Q: And the TGI (T47D)?
A: Its TGI is > 100 µM.
